Out of some 320,000 compounds screened, about 380 (0.12%) were called active. This is one part of a sample in which actives are shown more often than they occur. Unmarked numbers belong to inactive results.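 How the source made its calls: active means percent inhibition above the cutoff of mean plus 3 SD of all tested compounds, set per screening campaign (cut at about 20% in these data); inactive means the rest.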
What follows are compounds tested against Photoreceptor-specific nuclear receptor (Homo sapiens) (UniProt Q9Y5X4) (assay: disruption of NR2E3 corepressor interaction – biochemical, TR-FRET, GST-NR2E3, biotin-RetCOR, NR2E3 agonist project, primary screen (AID 2300;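 further: 0% = DMSO wells and 100% = biotin wells as full block of FRET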)). Details: 1536-well, at 4.78 µM, stronger effect = higher value.
In short: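 system = GST-tagged NR2E3 plus biotinylated RetCOR corepressor | input = 1.35 nM GST-NR2E3 | also added = 7 nM biotin-RetCOR | schedule = 5 h incubation at 4 °C | measured by = TR-FRET with europium anti-GST and streptavidin-D2, 340 nm excitation | read-out = percent loss of FRET ratio relative to control wells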

Sequence of Photoreceptor-specific nuclear receptor (Homo sapiens) (Q9Y5X4 whole entry, looked up): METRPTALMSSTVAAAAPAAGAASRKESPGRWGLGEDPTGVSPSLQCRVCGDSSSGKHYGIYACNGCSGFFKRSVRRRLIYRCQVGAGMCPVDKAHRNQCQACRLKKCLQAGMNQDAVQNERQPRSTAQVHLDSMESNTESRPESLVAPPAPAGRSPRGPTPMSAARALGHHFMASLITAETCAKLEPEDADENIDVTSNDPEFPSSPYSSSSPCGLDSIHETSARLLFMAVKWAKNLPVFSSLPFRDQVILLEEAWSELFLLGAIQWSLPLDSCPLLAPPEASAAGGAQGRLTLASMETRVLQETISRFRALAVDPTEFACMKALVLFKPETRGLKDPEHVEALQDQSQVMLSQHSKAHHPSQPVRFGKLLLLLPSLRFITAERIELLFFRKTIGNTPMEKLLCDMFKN

| SMILES | inhibition of corepressor binding |
| --- | --- |
| O=C(C1=C(O)C(=O)N(Cc2ccccc2)C1c1ccco1)c1ccco1 (stereo unspecified) | 13% |
| CN(Cc1ccccc1Cl)C(=O)C1CCC(=O)N(CCc2cccc(F)c2)C1 (stereo unspecified) | -0.98% |
| COc1ccccc1C(C)NC(=O)Cc1ccsc1 (stereo unspecified) | 2.21% |
| CCCCC(=O)Nc1c2c(nn1-c1ccc([N+](=O)[O-])cc1)CS(=O)(=O)C2 | 2.14% |
| O=C(/C=N/O)Nc1ccccc1 | -4.21% |
| COc1ccc2c3c1O[C@H]1C[C@@H](O)C=C[C@@]31CCN(C)C2 | 4.69% |
| CC(C)C[C@@H](N)c1nnc(SCC(=O)c2ccc(Cl)cc2)o1 | -0.27% |
| CCN(C(=O)COC(=O)/C=C/c1nc2ccccc2s1)C1CCS(=O)(=O)C1 (stereo unspecified) | -1.91% |
| Cc1ccc(-c2nc(CSCC(=O)NC3CCN(Cc4ccccc4)CC3)c(C)o2)cc1 | 1.78% |
| Cc1ccc(S(=O)(=O)NC2(C(F)(F)F)NC(=O)N(CCc3ccccc3)C2=O)cc1 (stereo unspecified) | 1.1% |
| CC(=O)N=c1ncn(CC(COC(C)=O)OC(C)=O)c2nc[nH]c12 (stereo unspecified) | 0.37% |
| CC1C(=O)Nc2ccccc2N1C(=O)c1c(F)cccc1F (stereo unspecified) | 0.31% |
| CN(C)CCOc1cccc(Br)c1 | -0.9% |
| COc1cccc(CNC(=O)c2cccnc2Sc2ccc(Cl)cc2)c1 | 0.2% |
| COc1ccc(CNC(=O)CN(Cc2ccc(Cl)cc2)S(C)(=O)=O)cc1 | -2.12% |
| CC[C@@H](C)[C@@H](C(=O)N1CCN(C(=O)OC(C)(C)C)CC1)n1cc(CCC(=O)O)nn1 | 2.89% |
| CCOc1ccccc1N(CC(=O)NC1CCCCC1)C(=O)CCCC(=O)Nc1ccccn1 | 2.15% |
| C[C@H](NC(=O)c1nc[nH]c1C(=O)NCC(=O)OC(C)(C)C)c1ccccc1 | -2.19% |
| COc1cc(C(=O)NCC(c2ccco2)N2CCCC2)ccc1OCc1ccccc1 (stereo unspecified) | 2.49% |
| CN(C(=O)CN1C(=O)NC(C)(CCc2ccccc2)C1=O)c1ccccc1 (stereo unspecified) | 3.26% |
| CCC[C@H]1CCCC/C=C\CCCC(=O)OCCN1C(=O)OC(C)(C)C | -1.54% |
| CN(Cc1ccccc1F)C(=O)C(Cc1ccccc1)NC(=O)c1ccccc1 (stereo unspecified) | 0.68% |
| CC(C)CCNC(=O)C1CCCN(S(=O)(=O)c2ccc(F)cc2)C1 (stereo unspecified) | 2.4% |
| CCOC(=O)c1c(NC(=O)CN2C(=O)NC3(CCC(C)CC3)C2=O)sc(C)c1CC (stereo unspecified) | 1.08% |

| SMILES | inhibition of corepressor binding |
| --- | --- |
| COC(=O)[C@]1(C)N[C@H](c2ccc(-c3ccc(Cl)c(Cl)c3)cc2)[C@@H]2C(=O)N(C)C(=O)[C@@H]21 | -0.27% |
| O=C(NNC(=O)C1CCC1)c1ccccc1 | 3.19% |
| Cc1ccc2c(c1)N(CC(=O)N1CCC(C)CC1)C(=O)c1cccnc1O2 | 3.77% |
| CCc1ccc(S(=O)(=O)Nc2cc3c(cc2N2CCCCC2)n(C)c(=O)c(=O)n3C)cc1 | -2.2% |
| COc1ccc(NC(=O)CSc2nnc(Cc3ccccc3)c(=O)n2N)cc1 | -3.17% |
| CCOc1ccc(C(=O)Nc2cc(Cl)ccc2-n2cncn2)cc1OC | 1.32% |
| C=CCn1c(SCc2ccc(Cl)c(Cl)c2)nnc1C(CO)NC(=O)c1ccc(OC)cc1 (stereo unspecified) | -1.93% |
| O=C1C(=O)N(CCCN2CCOCC2)C(c2ccc([N+](=O)[O-])cc2)/C1=C(\O)c1ccc2c(c1)OCCO2 (stereo unspecified) | 2.15% |
| COC(=O)C1(C)NC(c2ccccc2OC)C2C(=O)N(c3ccccc3)C(=O)C21 (stereo unspecified) | 1.42% |
| CCCCSc1nc2c(c(=O)n1CC)SC(C)C2 (stereo unspecified) | 4.84% |
| COc1ccc(C2c3[nH]c4ccccc4c3CCN2CCCn2cccn2)cc1C (stereo unspecified) | 1.77% |
| COc1ccc(/C=C/C(=O)NC(=S)N2CCCC(C(N)=O)C2)cc1 (stereo unspecified) | 3.08% |
| CCOc1ccccc1Nc1ccc(C(=O)O)cc1[N+](=O)[O-] | 0.59% |
| COc1ccc(C(C(=O)NC2CCCCC2)N(C(=O)CCl)c2ccccc2Cl)cc1 (stereo unspecified) | 3.2% |
| Cc1cc(C)n(CC(C)NCc2c(C(=O)N3CCOCC3)nc3c(C)cccn23)n1 (stereo unspecified) | -0.74% |
| O=C(c1ccc(Br)o1)N(c1ccccn1)C1CCCCC1 | -1.56% |
| CSc1sc(C(=O)NC(=O)NCc2cccnc2)c(C)c1-c1ccon1 | -5.08% |
| COc1cc2[nH]c(=S)n(CCN3CCCCC3C)c(=O)c2cc1OC (stereo unspecified) | 0.84% |
| O=C(NCC(c1ccco1)N1CCc2ccccc21)c1cccc(F)c1 (stereo unspecified) | -1.2% |
| Cc1nc(SCC(=O)NC2CCCC2)[nH]c(=O)c1C | -2.03% |
| O=[N+]([O-])c1ccc(NC(=S)N2CCN(c3ccccn3)CC2)cc1 | 4% |
| CCOc1cc(C2/C(=C(/O)c3ccc(S(=O)(=O)N4CCCCC4)cc3)C(=O)C(=O)N2CCOC)ccc1O (stereo unspecified) | 0.08% |
| CC[N+](C)(CC)CCC[n+]1c(-c2ccccc2)c2cc(N)ccc2c2ccc(N)cc21 | 41.5% (active) |
| CCOC(=O)c1c(NC(=O)CSc2nnc(CNc3ccc(C)cc3C)o2)sc(C)c1C | -0.79% |

| SMILES | inhibition of corepressor binding |
| --- | --- |
| CN(C(=O)CSc1nnc(-c2ccc(C(C)(C)C)cc2)n1C)C1CCS(=O)(=O)C1 (stereo unspecified) | -0.57% |
| O=C(NCCO)C(=O)NCC(c1ccc2c(c1)OCO2)N1CCN(c2ccc(F)cc2)CC1 (stereo unspecified) | -1.84% |
| CCOC(=O)N1CCC(=NNC(N)=O)CC1 | 0.68% |
| COc1ccc(C2CC(=O)Nc3sc(=N)c4c(N)c(C#N)c(N)nc4c32)cc1OC (stereo unspecified) | -3.58% |
| N=c1n(CCc2ccccc2)c2ccccc2n1Cc1ccccc1F | -5.83% |
| O=c1cnnc(Nc2ccccc2F)[nH]1 | 3.47% |
| COc1cc(C2C3C(=O)N(c4ccccc4)C(=O)C3ON2c2ccccc2)ccc1O (stereo unspecified) | 1.53% |
| NC(=S)c1ccc(C(N)=S)o1 | 2.26% |
| O=C(CSc1nc2c(cnn2-c2ccc(F)cc2)c(=O)[nH]1)N1CCCCCC1 | -0.57% |
| O=S(=O)(Nc1n[nH]c(C(F)(F)F)n1)c1ccccc1 | 6.01% |
| CCCC(=O)N1CCC(CCC(=O)NC2CC2)CC1 | 0.01% |
| N#Cc1ccc(C(=O)OCC(=O)NC(=O)NC2CCCCC2)cc1 | 0.11% |
| Cc1ccc(C(=O)Nc2ccc(C)c(S(=O)(=O)N(C)C)c2)s1 | -3.92% |
| COCCNC(=O)CN1C(=O)CSc2ncccc21 | 4.79% |
| CC(C)CN(C(=O)CSc1nncn1C)C1CCS(=O)(=O)C1 (stereo unspecified) | 2.15% |
| CCC(CC)C(=O)Nc1c2c(nn1-c1ccc(C)cc1)CS(=O)(=O)C2 | 0.73% |
| O=C(CCN1C(=O)c2ccncc2C1=O)Nc1cc(F)ccc1F | -0.36% |
| COc1ccc2cc(-c3[nH]ncc3CNCCn3nc(C)cc3C)ccc2c1 | 1.22% |
| Cc1ccc(CC(=O)Nc2ccc(S(=O)(=O)N3CCOCC3)cc2)cc1C | 1.54% |
| O=C1NC(c2ccccc2)=NC1(Nc1ccccn1)C(F)(F)F (stereo unspecified) | 0.74% |
| Cc1ccn2c(c1)nc(=O)c1cc(S(=O)(=O)N3CCC(C)CC3)ccc12 | 2.72% |
| Cc1ccc(N2C(=O)C(CC(=O)Nc3cccc(F)c3)N(CCc3ccncc3)C2=O)cc1 (stereo unspecified) | -1.41% |
| CC1(C)Cc2ccccc2-c2[nH]c(=S)[nH]c(=O)c21 | 49.1% (active) |
| CSc1nc2c(c(=O)[nH]1)C(c1cccc(Cl)c1Cl)CC(=O)N2 (stereo unspecified) | 5.66% |

| SMILES | inhibition of corepressor binding |
| --- | --- |
| Cc1ccc(C(C)C)c(OCc2nnc(SCC(=O)Nc3nccs3)n2C)c1 | 2.5% |
| CCOc1ccc(OCC)c(NC(=O)C(NS(=O)(=O)c2ccc3c(c2)oc(=O)n3C)C(C)C)c1 (stereo unspecified) | 5.32% |
| O=C(/C=C/c1cccc([N+](=O)[O-])c1)NCCSCc1ccco1 | 0.28% |
| N#Cc1ccccc1Sc1ccccc1C(=O)OCC(=O)NC1CCCCC1 | 26.6% (active) |
| CN(C(=O)CSc1nnc(Nc2ccccc2)s1)C1CCS(=O)(=O)C1 (stereo unspecified) | 0.29% |
| CCOC(=O)c1ccc(NC(=S)N2CCN(c3ccccn3)CC2)cc1 | 43.1% (active) |
| CC(C)c1ccc(C2C(C(=O)c3ccco3)=C(O)C(=O)N2CC2CCCO2)cc1 (stereo unspecified) | 22.2% (active) |
| O=C(Nc1ccccc1Cl)NC1(C(=O)N2CCOCC2)CCCCC1 | 1.2% |
| Cc1ccc(C(=O)N/C(=C/c2ccc(-c3cccc([N+](=O)[O-])c3)o2)C(=O)NCCCN(C)C)cc1 | -3.84% |
| C[C@@H](NC(=O)c1nc[nH]c1C(=O)N1CCN(C(=O)OC(C)(C)C)CC1)c1ccccc1 | 0.22% |
| COc1cccc(-n2cc(C(=O)O)c3ccccc3c2=O)c1 | 3.78% |
| C=C1c2c(Cl)ccc(O)c2C(O)=C2C(=O)[C@]3(O)C(O)=C(C(N)=O)C(=O)[C@@H](N(C)C)[C@@H]3[C@@H](O)C12 (stereo partly specified) | 3.15% |
| C=CCOc1cccc(C2C(C(=O)c3ccc(C)o3)=C(O)C(=O)N2c2nnc(C)s2)c1 (stereo unspecified) | 14.1% |
| O=C(OCC1O[C@@H](OC(=O)c2cc(O)c(O)c(O)c2)[C@@H](OC(=O)c2cc(O)c(O)c(O)c2)[C@@H](OC(=O)c2cc(O)c(O)c(O)c2)[C@@H]1OC(=O)c1cc(O)c(O)c(O)c1)c1cc(O)c(O)c(O)c1 (stereo partly specified) | 11.9% |
| CC(=O)Nc1sc2c(c1C(c1cccc(F)c1)N1CCN(CCO)CC1)CCCC2 (stereo unspecified) | 2.91% |
| CCOc1cc(C2C(C(=O)c3ccco3)=C(O)C(=O)N2Cc2ccccc2)ccc1O (stereo unspecified) | 5.32% |
| COc1ccc(C)cc1S(=O)(=O)NCCc1ccccc1 | 2.48% |
| Cc1cccc(NC(=O)c2sc3nc(N4CCOCC4)c4c(c3c2N)CCCC4)c1 | 27.8% (active) |
| O=C1C(=O)N(CCN2CCOCC2)C(c2cccc(Cl)c2)/C1=C(/O)c1ccc2c(c1)OCO2 (stereo unspecified) | 31.6% (active) |
| O=C(N[C@@H](Cc1ccccc1)C(=O)OCc1ccccc1)c1nc[nH]c1C(=O)NC1CCNCC1 | 1.4% |
| Cc1ccn(C(CC(=O)c2ccc(Br)cc2)C(=O)O)n1 (stereo unspecified) | 0.75% |
| CCOc1cc(NC(=S)NCCCOC)c(OCC)cc1NC(=O)c1ccco1 | 1.79% |
| CCCOC(=O)c1c(NC(=O)c2cnn3c2NC(c2ccccc2)CC3C(F)(F)F)sc2c1CCCC2 (stereo unspecified) | 0.87% |
| C/C(=C\c1ccco1)CN1CCC(N2CCC(C(=O)N3CCOCC3)CC2)CC1 | -0.38% |

Source: PubChem BioAssay AID2300 (The Scripps Research Institute Molecular Screening Center, 2010)
